# Sampled rows, rich in hits. Any-hit rate of the full collection: about 2.2%.
# AI-2 QS mod = Vibrio harveyi AI-2 quorum sensing modulators, primary screen, JMH597 strain, luminescence/OD600 ratio; Vibrio harveyi JMH597 AI-2 luminescence/OD600 ratio, 9 h; hits give low values; strain lacks LuxN and CqsS sensors; 0 = neutral-control median; actives 0.4% (n = 300,000); activity change, % at 7.5 µM; AID 2094, 2009; in the data active = activity change below about -75%, passing the limit was not always enough; inconclusive = no clear call, values can overlap the other calls;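 note: luminescence divided by OD600 gain over 9 h not by final OD600 alone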
# HDAC3 inhib = HDAC3 deacetylase inhibitors, primary screen, biochemical, fluorescence, cell-free homogeneous | Histone deacetylase 3 (Homo sapiens), O15379 | recombinant HDAC3, fluorogenic peptide/trypsin coupled | inhibition, % at 8.3 µM | actives 0.15% (n = 320,000) | AID 2718, 2010; in the data active = inhibition above about 26%, passing the limit was not always enough; inconclusive = no clear call, values can overlap the other calls
# Target sequence (O15379 whole entry, looked up): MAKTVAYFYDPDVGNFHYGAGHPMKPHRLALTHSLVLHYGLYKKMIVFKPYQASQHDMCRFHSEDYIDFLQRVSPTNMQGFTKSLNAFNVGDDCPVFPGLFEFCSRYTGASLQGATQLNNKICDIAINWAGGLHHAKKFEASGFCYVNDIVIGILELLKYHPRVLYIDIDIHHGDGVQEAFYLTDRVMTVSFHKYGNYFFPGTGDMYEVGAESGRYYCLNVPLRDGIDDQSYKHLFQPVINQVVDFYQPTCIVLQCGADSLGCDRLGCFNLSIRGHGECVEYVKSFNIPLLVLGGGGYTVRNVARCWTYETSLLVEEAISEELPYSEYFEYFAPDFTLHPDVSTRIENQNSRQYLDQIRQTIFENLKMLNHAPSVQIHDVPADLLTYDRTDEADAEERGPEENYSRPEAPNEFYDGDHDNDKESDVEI
# Efflux pump mplx = inhibitors of Candida efflux pumps in yeast, primary screen, S. cerevisiae, Nile Red, multiplex; inhibition, % at 10 µM; AID 485275, 2010; S. cerevisiae Candida pump triplex; actives 0.44% (n = 330,000);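 active = plate passing quality check with inhibition over a set limit, or well fluorescence over plate mean plus 4 SD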;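 note: Nile Red retained in pooled yeast measured as flow cytometry median fluorescence; 0% = buffer negative control and 100% = Enniatin B positive control; higher means more Nile Red kept so more efflux inhibition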
# PolyA inhibitor = polyadenylation inhibitors in yeast reporter cells, primary screen, luminescence, S. cerevisiae; S. cerevisiae SKY197-pL101 polyadenylation reporter, beta-gal luminescence; efflux-impaired pdr1/pdr3 knockout yeast; score 100 = 6 SD above DMSO; activity score, % at 12 µM; actives 0.02% (n = 300,000);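 active = lowest replicate activity score at least 50, where 100 means six control SD above control mean; inconclusive = lowest score under 50 but half or more replicates reach 50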;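 note: yeast exposed to compound for 9 h at 30 °C; higher score means more reporter readthrough which indicates perturbed polyadenylation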
# T cruzi repl = inhibitors of intracellular T. cruzi growth, primary screen, luminescence, NIH3T3 host cells; T. cruzi beta-gal in NIH3T3, 90 h; AID 1885, 2009; actives 1.4% (n = 300,000); inhibition, % (concentration not given with the values);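 active = mean inhibition across valid replicates above about 55%, limit read from the data; inconclusive = mean below that limit but half or more replicates reach it; inactive = mean below it, under half of replicates reach it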;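 note: signal also drops with host cell toxicity which is not excluded here; 0% = plate median of DMSO wells and 100% = zero luminescence signal; higher percent means less beta-gal luminescence so fewer parasites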
#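 System: Mouse NIH/3T3 fibroblasts infected with β-gal-expressing T. cruzi Tulahuen C4 | Quantity: NIH/3T3 cells, 5,000 per well | Reagent: 5000 reporter trypomastigotes per well | Dosing: Compound pinned at 50 nL/well, DMSO | Schedule: 3 h host attachment, then at least 90 h co-culture | Detection: GalScreen luminescence, 60 min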
# The depositor's hits bear a star; ? = inconclusive; . = no result given.
SMILES,AI-2 QS mod,HDAC3 inhib,Efflux pump mplx,PolyA inhibitor,T cruzi repl
Cc1ccc(C)c(S(=O)(=O)N2CCN(C(=O)c3cccn3C)CC2)c1,6,-5,0,-13,5
O=C(Cc1ccccc1)NNC(=S)NC(=O)c1cccs1,-83*,-2,0,-38,30
CCC(=O)NCCCc1nc(-c2ccccc2)no1,11,0,0,19,-2
O=[N+]([O-])c1nn(-c2ccc3c(c2)OCCO3)n(O)c1=NC1CCCCCC1,15,4,0,-6,59*
Cc1ccccc1CN1CCN(S(=O)(=O)c2ccc(F)cc2)CC1,-14,0,0,-15,17
N#Cc1cccc(C(=O)OCC(=O)c2ccc3c(c2)NC(=O)CO3)c1,34,6,0,9,1
O=C(Nc1cccc2ccccc12)c1ccc([N+](=O)[O-])o1,-128*,1,0,-18,3
COc1ccc(NC(=O)C(=O)NCC2CCCN2S(=O)(=O)c2ccc(C)cc2)cc1 (stereo not drawn),3,-1,0,-9,33
c1cnc2ccc(C(c3nnnn3C3CCCCC3)N3CCN(C4CCCCC4)CC3)cc2c1 (stereo not drawn),-2,0,0,-12,69*
O=C(NCc1ccccc1F)C(c1ccccc1)c1ccccc1,16,-1,0,-14,6
Cc1nc(Nc2ccc(S(=O)(=O)N3CCCCC3C)cc2)c2nnn(Cc3ccccc3)c2n1 (stereo not drawn),2,-11,0,-2,64*
Cc1cccc(CCNCc2c(C(=O)O)c(C)n(-c3ccccc3)c2C)c1,19,0,0,7,2
Cc1ccc(NP(=O)(c2ccc(N(C)C)cc2NC(=O)c2cccs2)N2CCOCC2)cc1 (stereo not drawn),10,-3,-4,-2,57*
CCn1c(O)c(C2=c3ccccc3=NC2=O)c2cc(Br)ccc21,7,4,0,-66,61*
CC1(C2CC2)NC(=O)N(CC(=O)NCC(=O)Nc2ccc(F)c(F)c2F)C1=O (stereo not drawn),.,-1,0,.,.
O=C(c1ccc(Cl)c([N+](=O)[O-])c1)N1CCN(Cc2ccc3c(c2)OCO3)CC1,11,-5,0,3,5
Cc1c(C(=O)Nc2ccccc2)c2ccc(C(F)(F)F)cc2n1O,3,7,0,-5,-11
CN(C)CCN=Cc1c(O)n(Cc2ccc3c(c2)OCO3)c(=O)c2ccccc12,9,-2,0,-6,46
NC(N)=N/N=C/c1ccc2cccc(OCc3ccccc3)c2n1,27,0,0,-1,57*
CCCCNC(=O)C1CC(=O)N(CCc2ccc(C)cc2)C1 (stereo not drawn),14,1,0,18,-6
COc1ccc2cc3cc(C(=O)NCCCN4CCOCC4)oc3nc2c1,9,-295,0,26,58*
CCN(CC)c1c([N+](=O)[O-])c(=O)n(C)c2ccccc12,13,9,0,-7,27
Cc1ccc(C(=O)CNc2ccc(C)c(Cl)c2)cc1,40,?,0,-9,-24
Clc1cccc(Cl)c1C1=NOC(c2nnc(-c3ccccc3)o2)C1 (stereo not drawn),14,0,0,-5,-15
CC1CCCC/C1=N/Nc1ccc([N+](=O)[O-])cc1[N+](=O)[O-] (stereo not drawn),17,1,0,0,2
SMILES,AI-2 QS mod,HDAC3 inhib,Efflux pump mplx,PolyA inhibitor,T cruzi repl
Cc1cc(C)cc(-n2ncc3c2CCCC3NC(=O)c2cc(C)oc2C)c1 (stereo not drawn),10,2,0,-6,28
O=C(NCC(c1cccnc1)N1CCN(c2ccc(F)cc2)CC1)c1ccc2c(c1)OCO2 (stereo not drawn),55,7,0,-10,?
O=C(CSc1ccccn1)Nc1nonc1[N+](=O)[O-],-88*,.,1,6,22
CC(=O)c1ccc(OC(=O)c2ccc(Br)o2)cc1,25,67*,0,-9,0
Oc1ccc(CN2CCCCC2)c2cccnc12,2,-5,0,-24,68*
COc1cc(C(=O)Nc2ccc(NC(=O)c3ccccc3Cl)nc2)cc(OC)c1OC,12,7,0,-8,0
CCN1CC(CN(C)Cc2cn(-c3ccc(C)cc3)nc2-c2cccc(C)c2)CC1=O (stereo not drawn),4,-1,0,6,2
Cc1ccc(Cl)cc1NC(=S)N/N=C/c1cccc2ccccc12,12,0,0,9,59*
CN1CCN(c2ccc(NC(=O)c3ccc(-c4ccc(Br)cc4)o3)cc2)CC1,-9,?,0,0,58*
Cc1cc(C)c(C#N)c(SCC(=O)c2ccc(Cl)cc2Cl)n1,1,-2,0,-6,75*
CO[C@H]1C=CO[C@@]2(C)Oc3c(C)c(O)c4c(O)c(c(C=NN5CCN(C)CC5)c(O)c4c3C2=O)NC(=O)C(C)=CC=C[C@H](C)[C@H](O)[C@@H](C)[C@@H](O)[C@@H](C)[C@H](OC(C)=O)[C@@H]1C,-119*,13,0,8,13
COc1cc(OC)c(C(=O)Nc2cccc3ccccc23)cc1OC,19,-6,0,0,9
Cn1c(SCc2ccccc2C#N)nnc1-c1ccncc1,7,-5,0,-9,-22
CO[C@H]1/C=C/O[C@@]2(C)Oc3c(C)c(O)c4c(O)c(c(C=NN5CCN(C)CC5)c(O)c4c3C2=O)NC(=O)/C(C)=C\C=C\[C@H](C)[C@H](O)[C@@H](C)[C@@H](O)[C@@H](C)[C@H](OC(C)=O)[C@@H]1C,.,4,0,.,.
CCOC(=O)C1=C(c2ccccc2)NC(SCC(=O)Nc2ccc(C)cc2)=C(C#N)C1c1ccco1 (stereo not drawn),32,4,0,11,65*
Cc1cc2c(cc1C)NC(c1c(C)n(C)n(-c3ccccc3)c1=O)C1=C(CC(C)(C)CC1=O)N2 (stereo not drawn),4,5,0,-13,55*
COc1ccc(COC(=O)Nc2cc3c(C(F)(F)F)nn(C)c3s2)cc1,-77*,7,0,-17,14
CC(C)(O)C#Cc1ccc(CN2CCCC(CO)(Cc3cccc(Cl)c3)C2)cc1 (stereo not drawn),21,1,0,10,58*
CN(Cc1nccs1)C(=O)C1CCC(=O)N(CCc2ccc(Cl)cc2)C1 (stereo not drawn),50,3,0,12,0
CCOC(=O)N/N=C\c1ccc([N+](=O)[O-])o1,-89*,7,0,-16,75*
COc1ccc(-n2cnnc2SCC(=O)NC2CCCc3ccccc32)cc1 (stereo not drawn),-3,-10,0,3,-12
CCOc1cc(CN2CCCC(N3CCc4ccccc4C3)C2)ccc1O (stereo not drawn),33,-6,0,-8,53
COc1ccc(N(CCCN2C(=O)c3cccc4cccc(c34)C2=O)C(=O)c2cccnc2)cc1,18,-2,0,-2,68*
CCn1nc(C)c(CN2CCCC(CO)(Cc3ccccc3)C2)c1C (stereo not drawn),17,6,0,10,11

# Screening results as filed in PubChem BioAssay.
